Source: PubChem
Rows were chosen to be rich in hits. Some 2% of all compounds tested hit in one or more screens of this group.
PKD1 kinase inh: blocks activity of human protein kinase D1; AID 797; hit rate 0.056% among 200,000; Q15139; PKD1 kinase fluorescence polarization assay; inhibition, % (concentration not given with the values)
RanGTP-Impb inh: disruptors of Ran-importin-beta complex formation – biochemical, FRET, CFP-Ran, YFP-importin-beta, homogeneous, primary screen. AID 2216. inhibition, % (no concentration beside the values). cell-free CFP-Ran/YFP-importin-beta FRET ratio. hit rate 1.1% among 300,000;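 active = more than half of the replicate wells show a fall in the fluorescence ratio signal beyond about 16%, limit read from the data, passing the limit was not always enough; inconclusive = exactly half of the replicate wells pass the set limit; inactive = fewer than half of replicates pass the limit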;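 note: 0% = DMSO wells and 100% = Ran loaded with GDP instead of GTP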
EBV gp42 inh: EBV gp42 inhibition; AID 1085; Fluorescence polarization binding assay, mP read-out; hit rate 0.42% among 220,000; inhibition, % (tested at 21.74 µM)
MEX-5 binding: C. elegans MEX-5 TCR-2 RNA binding activity. Q9XUB2. MEX-5/FITC-TCR2 RNA binding, fluorescence polarization; hits give low values. activity score (negative = inhibition of binding), % at 10 µM. hit rate 0.38% among 300,000;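 active = inhibition past about -25% in most replicates, and total fluorescence under double the plate's negative control median, limit read from the data; inconclusive = replicates evenly split on the limit, or fluorescence at least double controls; inactive = too little inhibition in most replicates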;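 note: 0% = DMSO and -100% = 5 µM competing unlabeled TCR2 RNA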
Runt-SMMHC FRET: blocks binding of human RUNX1 Runt domain to CBFb-SMMHC. Q01196+Q13951. Cerulean-Runt/Venus-CBFb-SMMHC FRET ratio 530/480, 1 h. inhibition, % at 20 µM. hit rate 0.74% among 220,000;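 active = mean inhibition across duplicate retests at 20 µM reaching about 50%, limit read from the data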;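 note: 0% = DMSO wells and 100% = wells with excess untagged CBFb-SMMHC; inhibitors lower the FRET ratio by blocking Runt binding to CBFb-SMMHC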
Target sequence (Q01196 whole entry, looked up, the tested form may be a part): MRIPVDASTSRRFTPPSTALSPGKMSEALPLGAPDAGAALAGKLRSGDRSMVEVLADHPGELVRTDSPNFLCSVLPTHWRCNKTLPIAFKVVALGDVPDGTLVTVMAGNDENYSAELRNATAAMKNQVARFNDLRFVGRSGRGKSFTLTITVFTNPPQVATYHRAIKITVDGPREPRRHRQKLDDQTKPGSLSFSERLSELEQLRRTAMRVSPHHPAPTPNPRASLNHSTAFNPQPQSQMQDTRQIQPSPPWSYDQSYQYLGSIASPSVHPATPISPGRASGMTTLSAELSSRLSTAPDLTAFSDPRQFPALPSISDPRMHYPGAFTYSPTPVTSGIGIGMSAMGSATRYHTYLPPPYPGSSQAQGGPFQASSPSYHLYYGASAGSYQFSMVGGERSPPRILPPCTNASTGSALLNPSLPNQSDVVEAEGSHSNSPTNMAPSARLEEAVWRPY
Target sequence (Q13951 whole entry, looked up, the tested form may be a part): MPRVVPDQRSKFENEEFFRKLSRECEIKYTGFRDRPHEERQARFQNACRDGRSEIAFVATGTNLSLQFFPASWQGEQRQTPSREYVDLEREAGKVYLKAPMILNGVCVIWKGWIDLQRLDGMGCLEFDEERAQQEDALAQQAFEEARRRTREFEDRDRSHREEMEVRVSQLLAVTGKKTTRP
Runt-CBFb FRET: inhibitors of human RUNX1 Runt domain binding to CBFb. inhibition, % at 20 µM. Q01196+Q13951. Cerulean-Runt/Venus-CBFb FRET ratio 530/480, 1 h. hit rate 0.46% among 220,000;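 active = inhibition over about 50% at 20 µM in the single-dose screen, limit read from the data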;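 note: 0% = DMSO wells and 100% = excess unlabeled CBFb competitor control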
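Measured by: fluorescence energy transfer, 422 nm excitation, 530/480 nm emission; Assay system: Cerulean-Runt domain; Medium: Tris pH 7.5 buffer with BSA; Measure: loss of energy transfer signal; Controls: 5 µM unlabeled CBFb as full-inhibition high control; Incubation: protein complex preformed 1 h, compound exposure 1 h, room temperature, dark.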
Numbers without * were called inactive. Cut-off read from the data, not from the text of the source, unless noted: active = inhibition above about 50%; inactive = the rest.

What do the screens show for `Cc1ccc(COC(=O)c2ccc3ccccc3n2)cc1`?
RanGTP-Impb inh: -0.4; MEX-5 binding: 2.4

How did Oc1ccc(CCNc2c3ccccc3nc3ccccc23)cc1O do in these assays?
RanGTP-Impb inh: 103.3*; MEX-5 binding: -39.3*

Results for CN=c1scc(-c2cccs2)n1/N=C/c1ccc(O)c(O)c1O ?
PKD1 kinase inh: 13.3; RanGTP-Impb inh: inconclusive; EBV gp42 inh: 1.9; MEX-5 binding: -0.6; Runt-SMMHC FRET: 19.8; Runt-CBFb FRET: 35.7

What do the screens show for `CCCCNC(=O)COC(=O)c1ccc(N(C)C)cc1`?
PKD1 kinase inh: 0.1; RanGTP-Impb inh: -0.8; EBV gp42 inh: 1.5; MEX-5 binding: 2.2; Runt-SMMHC FRET: -0.8; Runt-CBFb FRET: 0.3

What do the screens show for `Cc1ccc(Oc2nc3c(C)cccn3c(=O)c2/C=C(\C#N)C(N)=O)cc1`?
RanGTP-Impb inh: 12.0; EBV gp42 inh: -5.8; MEX-5 binding: 0.4; Runt-SMMHC FRET: 63.6*; Runt-CBFb FRET: 46.3

How did O=C1c2cccc3cccc(c23)C(=O)N1Cc1cccnc1 do in these assays?
RanGTP-Impb inh: inconclusive; EBV gp42 inh: -3.4; MEX-5 binding: 0.0; Runt-SMMHC FRET: -2.3; Runt-CBFb FRET: 0.3

How did CCN1/C(=C/C=C/c2oc3ccc4ccccc4c3[n+]2CC)Oc2ccc3ccccc3c21 do in these assays?
PKD1 kinase inh: -5.4; EBV gp42 inh: 162.2*; MEX-5 binding: 5.3; Runt-SMMHC FRET: 11.9; Runt-CBFb FRET: 8.6

What do the screens show for `CC1(OC(=O)c2ccco2)C(=O)C=C2C=C(C3CC3)OC=C2C1=O` (stereo not drawn)?
RanGTP-Impb inh: -9.4; MEX-5 binding: -34.4*

What do the screens show for `CCOCCn1c(=NC(=O)CSCC(=O)Nc2cc(C)on2)sc2cc(OC)ccc21`?
RanGTP-Impb inh: 3.3; MEX-5 binding: 0.0

Results for Cc1nc(-c2ccc(O)c(O)c2)cs1 ?
PKD1 kinase inh: 6.0; RanGTP-Impb inh: 0.1; EBV gp42 inh: -47.3; MEX-5 binding: -51.2*; Runt-SMMHC FRET: 23.8; Runt-CBFb FRET: 39.2

What do the screens show for `CCc1ccccc1NC(=O)CCS(=O)(=O)c1ccc(Br)cc1`?
RanGTP-Impb inh: 3.7; MEX-5 binding: 0.0

What do the screens show for `COc1cc(/C=C(\C#N)C(=O)Nc2ccccn2)ccc1O`?
RanGTP-Impb inh: 4.5; MEX-5 binding: 1.6

How did Cc1ccc(CNC(=O)C(c2ccccc2)c2ccccc2)cc1 do in these assays?
RanGTP-Impb inh: -5.4; MEX-5 binding: -1.3

Results for CCCCn1c(N)c(N(CC(C)C)C(=O)CSc2n[nH]c(-c3ccc(C)cc3)n2)c(=O)[nH]c1=O ?
RanGTP-Impb inh: -1.6; MEX-5 binding: -0.5

What do the screens show for `Cc1nnc(SCc2nnc(-c3cccs3)o2)s1`?
PKD1 kinase inh: -1.1; RanGTP-Impb inh: 174.7*; EBV gp42 inh: 9.2; MEX-5 binding: -0.2; Runt-SMMHC FRET: -1.5; Runt-CBFb FRET: 1.0

Results for COCCN=c1scc(-c2ccco2)n1/N=C/c1ccc(O)c(O)c1O ?
PKD1 kinase inh: -1.9; EBV gp42 inh: 73.6*; Runt-SMMHC FRET: 19.4; Runt-CBFb FRET: 39.2

What do the screens show for `Cc1ccc(C2C(C#N)=C(N)SC(N)=C2C#N)c(C)c1`?
PKD1 kinase inh: -1.2; RanGTP-Impb inh: 46.7*; EBV gp42 inh: -45.4; MEX-5 binding: -3.9; Runt-SMMHC FRET: 27.0; Runt-CBFb FRET: 9.8

How did CCc1ncc(/C=C2\C(=O)Nc3ccccc32)[nH]1 do in these assays?
RanGTP-Impb inh: 0.4; EBV gp42 inh: -1.0; MEX-5 binding: -5.7; Runt-SMMHC FRET: -25.7; Runt-CBFb FRET: -9.9

What do the screens show for `CCCCn1c(N)c(N(CC(C)C)C(=O)c2ccc3c(c2)NC(=O)C(C)S3)c(=O)[nH]c1=O` (stereo not drawn)?
RanGTP-Impb inh: -0.1; MEX-5 binding: 1.4

What do the screens show for `CCOc1ccccc1N1CCN(C(=S)Nc2ccc(S(=O)(=O)Nc3ncccn3)cc2)CC1`?
RanGTP-Impb inh: 1.2; MEX-5 binding: 0.9

What do the screens show for `CCCCC1=CC2=CC(=O)C(C)(OC(=O)CC)C(=O)C2=CO1` (stereo not drawn)?
RanGTP-Impb inh: -16.5; MEX-5 binding: -23.2

How did N#C/C(=C\c1cccs1)C(=O)Nc1ccccn1 do in these assays?
RanGTP-Impb inh: 26.1*; EBV gp42 inh: 24.3; MEX-5 binding: -19.6; Runt-SMMHC FRET: -17.7; Runt-CBFb FRET: -3.6

What do the screens show for `O=C(Nc1nc2ccccc2s1)c1cccc(S(=O)(=O)N2CCc3ccccc32)c1`?
RanGTP-Impb inh: -3.0; EBV gp42 inh: -24.9; MEX-5 binding: 1.0; Runt-SMMHC FRET: 2.8; Runt-CBFb FRET: 2.2

Results for N#Cc1c(-c2cccc(Br)c2)cc(-c2ccco2)[nH]c1=O ?
PKD1 kinase inh: -4.6; RanGTP-Impb inh: 71.5*; EBV gp42 inh: -19.4; MEX-5 binding: 1.8; Runt-SMMHC FRET: 90.5*; Runt-CBFb FRET: 40.0

What do the screens show for `Cc1c(Cc2ccccc2)c(NCCCO)n2c(nc3ccccc32)c1C#N`?
RanGTP-Impb inh: inconclusive; EBV gp42 inh: 35.6; MEX-5 binding: -3.6; Runt-SMMHC FRET: 77.6*; Runt-CBFb FRET: 56.7*

Results for COCCNC(=O)/C(C#N)=C/c1c(N2CC(C)OC(C)C2)nc2ccccn2c1=O (stereo not drawn) ?
PKD1 kinase inh: 3.2; RanGTP-Impb inh: 4.5; EBV gp42 inh: -4.6; MEX-5 binding: 1.7; Runt-SMMHC FRET: 82.3*; Runt-CBFb FRET: 47.8

Results for CCC(=O)Nc1c(S(=O)(=O)c2ccccc2)c2nc3ccccc3nc2n1C(C)c1ccccc1 (stereo not drawn) ?
PKD1 kinase inh: -6.0; RanGTP-Impb inh: 4.3; EBV gp42 inh: 17.4; MEX-5 binding: -1.5; Runt-SMMHC FRET: 75.5*; Runt-CBFb FRET: 29.3

What do the screens show for `CCC(=O)OC1(C)C(=O)C=C2C=C(C3CC3)OC=C2C1=O` (stereo not drawn)?
RanGTP-Impb inh: 4.2; MEX-5 binding: -13.5

What do the screens show for `CCOC(=O)C1(Cc2cccc(OC)c2)CCN(Cc2cnc(SC)nc2)CC1`?
PKD1 kinase inh: 2.5; RanGTP-Impb inh: 67.7*; EBV gp42 inh: 6.0; MEX-5 binding: 2.2; Runt-SMMHC FRET: 6.6; Runt-CBFb FRET: 4.0
